CHO-K1 Ca antag: counter-screen for M1 antagonists: effect in parental CHO-K1 cells; ATP-induced calcium, Fluo-8 fluorescence; inhibition, % at 3 µM; actives 0.6% (n = 360,000);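 active = inhibition above a per-plate cutoff, the plate's mean sample inhibition plus 3 SD, cut at about 24% in these data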;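 also: 0% = DMSO plus EC80 ATP and 100% = DMSO alone without ATP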
CHO-K1 Ca ag: counter-screen for M1 agonists: effect in parental CHO-K1 cells. activation, % at 3 µM. actives 0.48% (n = 360,000). AID 602248, 2012. Fluo-8 calcium fluorescence; scaled to maximal ATP response, vehicle zero; in the data active = activation above about 15%;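 also: untransfected CHO-K1 host cells lacking M1 receptor as counterscreen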
OX1R antag-1: antagonists of human orexin 1 receptor (OX1R). Orexin/Hypocretin receptor type 1 (Homo sapiens), O43613. OX1R-expressing cells, FRET antagonist read-out. inhibition, % at 6.6 µM. actives 1.8% (n = 330,000). AID 485270, 2010; in the data active = inhibition mostly above about 38%, no sharp cut-off; inactive = mostly below about 40%;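 also: 0% = agonist challenge alone and 100% = reference antagonist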
Target sequence (O43613 whole entry, looked up): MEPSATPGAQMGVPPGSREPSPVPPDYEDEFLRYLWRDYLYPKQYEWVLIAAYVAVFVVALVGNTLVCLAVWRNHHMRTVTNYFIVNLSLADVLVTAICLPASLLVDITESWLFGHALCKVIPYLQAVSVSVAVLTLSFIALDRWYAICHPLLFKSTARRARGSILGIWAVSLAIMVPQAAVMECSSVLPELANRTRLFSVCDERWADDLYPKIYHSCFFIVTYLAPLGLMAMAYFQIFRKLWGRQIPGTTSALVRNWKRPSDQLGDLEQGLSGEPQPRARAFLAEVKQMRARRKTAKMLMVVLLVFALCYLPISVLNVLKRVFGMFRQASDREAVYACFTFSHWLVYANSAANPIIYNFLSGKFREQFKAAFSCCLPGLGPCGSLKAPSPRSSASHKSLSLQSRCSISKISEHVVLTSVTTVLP
CHO parental Ca: ATP-evoked calcium signal inhibitors, parental CHO, primary screen, counter-screen for OX1R antagonist project, cell-based, fluorescence, Fluo-8 calcium dye; parental CHO-K1, ATP-induced calcium, Fluo-8 fluorescence; inhibition, % at 5.6 µM; actives 0.63% (n = 330,000); AID 463079, 2010;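 active = inhibition above that plate's mean sample inhibition plus 3 SD, cut at about 26% in these data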;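 also: 0% = ATP-challenged DMSO wells and 100% = DMSO wells without ATP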
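Assay system – parental CHO cells · Reagent – ATP stimulus · Detection – intracellular calcium via Fluo-8 no-wash fluorescent dye · Evaluation – percent inhibition of ATP-evoked calcium rise, normalized to controls · Controls – ATP wells versus no-ATP DMSO wells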
OX1R antag-2: OX1R (HCRTR1) antagonists, primary screen, fluorescence, CHO/OX1R cells, Fluo-8 calcium, orexin A; actives 0.43% (n = 330,000); inhibition, % at 5 µM; Orexin/Hypocretin receptor type 1 (Homo sapiens), O43613; Fluo-8 calcium fluorescence;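 active = inhibition above its plate's threshold, mean inhibition of all tested compounds on the plate plus 3 SD, cut at about 37% in these data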;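 also: 0% = orexin A challenge wells and 100% = SB-334867-A antagonist wells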
CHO-K1 Ca PAM: nonselective calcium activators in parental CHO-K1 cells, primary screen, counter-screen for M1 PAM project, cell-based, Fluo-8 calcium fluorescence, full deck, 1536-well; activation, % at 3 µM; actives 0.02% (n = 360,000); AID 602247, 2012; ATP EC20; 0% at ATP EC20, 100% at ATP max;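 active = activation above the run cutoff, the mean activation of all test compounds plus 3 SD, cut at about 40% in these data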;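 also: peak over basal fluorescence ratio in a 140 s read after ATP addition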
* marks the source's active call; other numbers are inactive results; x = no result shown. Most compounds without a hit are left out; they make up all but 2.9% or so of the library.

SMILES	CHO-K1 Ca antag	CHO-K1 Ca ag	OX1R antag-1	CHO parental Ca	OX1R antag-2	CHO-K1 Ca PAM
O=C1c2cccc3cccc(c23)C(=O)N1Cc1cccnc1	12.8	-0.6	20.0	-21.8	-13.4	-22.3
COc1ccc2nc(NC(=O)Nc3ccccc3OC)sc2c1	-20.2	1.5	66.0*	-11.9	13.5	26.0
c1ccc(N2CCN(CC3CCCCC3)CC2)cc1	-6.2	1.6	x	x	x	10.9
Cn1cc(C(=O)N/N=C/c2c(O)ccc3ccccc23)ccc1=O	-10.2	0.7	38.5*	-11.5	-12.1	8.5
O=C(O)C1=CC[C@@H](c2ccc(Cl)cc2)N(S(=O)(=O)c2ccc(Cl)cc2)[C@H]1c1cccc(Cl)c1	-13.5	-0.8	85.0*	78.4*	36.8	1.1
C=C(C)CN1C(=O)C(C)SC1=NN=C1SCC(=O)N1C (centres undefined)	-2.3	0.5	x	x	x	15.8
O=C(CSc1nnnn1-c1ccccc1)Nc1ccc(Cl)cn1	0.5	1.8	11.1	43.9*	-0.2	12.5
CCOc1ccccc1C(=O)Nc1ccc(NC(=O)c2ccccc2)cc1	-17.4	0.2	15.9	-11.2	-0.6	14.8
Cc1cc(C)cc(NC(=O)c2cc(C)n(Cc3cccs3)c2C)c1	-9.1	1.0	16.6	58.6*	9.9	16.9
CCOC(=O)C1=C[C@@H](C2CCCC2)N(S(=O)(=O)c2ccc([N+](=O)[O-])cc2)[C@H]1c1ccccc1	31.2*	0.5	x	x	x	-6.7
O=C(CN1C(=O)COc2ccccc21)c1ccc(Cl)cc1	30.2*	0.0	8.6	-3.5	-16.9	-7.9
O=C(NN=C1CCCCCCC1)c1ccccn1	4.2	7.7	2.6	-3.5	-15.6	6.1
O=C(COc1ccccc1)NS(=O)(=O)c1ccccc1	-8.3	0.6	16.4	-8.0	-19.4	15.9
CCN(CC)c1ccc2cc(C(=O)Nc3ccccn3)c(=O)oc2c1	-7.5	0.8	73.3	-14.7	11.6	8.5
C/C=C(/C)C(=O)OC1c2c(ccc3ccc(=O)oc23)OC(C)(C)C1OC(=O)/C(C)=C\C (centres undefined)	2.3	-0.4	44.2*	74.8*	22.4	-7.3
C=CCSc1nsc(NC(=O)Nc2ccc(F)cc2)n1	25.1*	14.0	70.1*	50.7*	-1.1	12.5
COc1ccc(NC(=O)CN2CCC(C(=O)c3ccc(C)cc3)CC2)c(OC)c1	-32.8	2.6	19.3	-36.7	-18.4	32.3
Cc1cc2ccccc2n1CCNCc1c(C(=O)N2CCOCC2)nc2ccccn12	23.7*	11.1	3.4	-16.5	-19.4	11.6
CCOC(=O)C1(Cc2ccccc2)CCCN(C(=O)c2cnn(CC)c2)C1 (centres undefined)	28.7*	6.5	5.5	-2.7	-7.3	6.2
CCNC(=O)c1ccc(C23CC4CC(CC(C4)C2)C3)o1	-1.7	15.4*	8.7	-6.8	-22.9	9.2
CC(C)c1ccc(CNc2ncccn2)cc1	-1.5	0.4	-3.2	5.1	-4.2	9.3
O=C(c1ccco1)N1CCN(S(=O)(=O)c2ccc([N+](=O)[O-])cc2)CC1	-0.4	0.3	63.5*	-8.7	-23.6	3.9
CN(c1ccccc1)S(=O)(=O)c1ccc(Cl)c(C(=O)Nc2ccncc2)c1	-14.7	15.6*	24.9	-0.6	33.0	0.4
Cc1ccc(C)c(N(C)C(=O)CCS(=O)(=O)c2cccc3nonc23)c1	5.5	0.1	41.0	-2.1	-9.1	-13.5
CC(C)C(NS(=O)(=O)c1cccc2nsnc12)C(=O)NC1CCCCC1 (centres undefined)	-7.1	-0.8	75.1*	-11.0	-0.4	0.7
SMILES	CHO-K1 Ca antag	CHO-K1 Ca ag	OX1R antag-1	CHO parental Ca	OX1R antag-2	CHO-K1 Ca PAM
CC(NC(=O)COC(=O)/C=C/c1ccc2c(c1)OCO2)c1ccccc1 (centres undefined)	-11.6	-0.2	13.1	-9.9	-9.5	11.6
O=C(Nc1ncccc1O)c1ccc(Cl)c(S(=O)(=O)N2CCCCC2)c1	37.6*	-0.2	1.4	0.5	-14.9	-13.9
CCN(CC)CCCNC(=O)C1CCC(CNS(=O)(=O)c2c(C)cc(C)cc2C)CC1 (centres undefined)	-11.4	1.7	-7.8	-13.4	-11.1	3.0
CSc1ccc(S(=O)(=O)Nc2ccc3c(c2)NC(=O)CC3)cc1	14.2	16.2*	27.0	5.7	1.2	2.1
CC(C)(C)c1ccc(C(=O)NC(=S)Nc2nc3c(s2)CCCC3)cc1	19.5	-0.2	24.3	-4.7	-8.3	-9.4
CN(CC(=O)Nc1ccccc1Cl)C(=O)COC(=O)c1cccs1	-7.2	0.3	14.8	-1.3	-10.7	0.1
COCCCNC(=O)c1sc2ncn(CC(=O)Nc3ccc(C)c(Cl)c3)c(=O)c2c1C	-18.7	4.5	15.1	-17.9	-24.3	39.9*
Cc1cc(C(=O)NCCc2ccc(Cl)cc2)c2ccccc2n1	-6.3	1.7	50.4*	-14.7	16.4	-16.2
Cc1cc(Cl)c(S(=O)(=O)N2CCN(c3ccc(F)cc3)CC2)cc1OCC(=O)NC1CCCCC1	11.6	0.2	15.0	58.3*	52.5*	6.9
CC1(C)CC(=O)C=C(Nc2ccc(O)cc2)C1	3.6	0.1	x	x	x	-7.3
CCCS(=O)(=O)NC(=O)C1(C)CCCN(C(=O)c2ccc(OC)cc2)C1 (centres undefined)	-4.8	0.7	x	x	x	11.8
COc1ccc(CCn2c(-c3ccccc3)nc3c(c(=O)c4ccccc4n3C)c2=O)cc1	x	x	11.2	-16.1	-22.9	x
COc1ccc(C(=O)NC2CCCc3c2cnn3-c2ccc(C)c(C)c2)c(OC)c1OC (centres undefined)	1.3	2.4	14.3	-26.8	-45.3	9.4
CN(C)CCCN1C(=O)c2cccc3cccc(c23)C1=O	-9.9	0.3	56.0*	-9.5	-12.4	22.0
CCN(C(=O)COC(=O)C(c1ccccc1)c1ccccc1)c1c(N)n(Cc2ccccc2)c(=O)[nH]c1=O	20.5	-0.5	x	x	x	-11.9
CCc1ccccc1NC(=O)N1CCc2ccccc2C1	2.8	19.2*	x	x	x	-0.5
CCN(CC)C(=O)CCNS(=O)(=O)c1ccc(C)cc1	28.2*	-0.1	23.0	-41.1	-37.8	-3.0
N#CCCN(Cc1ccccc1)C(C(=O)NC1CCCCC1)c1cc2ccccc2o1 (centres undefined)	-10.7	6.5	x	x	x	21.1
CN(C)c1ccc(/C=C2/C[N+](C)(C)C/C(=C/c3ccc(N(C)C)cc3)C2=O)cc1	-11.3	3.3	x	x	x	15.2
Cc1cccc(C)c1NS(=O)(=O)c1ccc2c(c1)C(=O)c1ccccc1C2=O	-4.5	0.2	4.5	-4.7	-16.2	16.8
CC(C)CC(NC(=O)C1CCCCC1)C(=O)NC(C)c1ccccc1 (centres undefined)	-17.7	0.7	-12.5	-22.0	-26.6	17.5

Screening data as filed in PubChem BioAssay.
